The test system of test [1] is Escherichia coli. In words: Antibacterial activity against uropathogenic Escherichia coli isolate UTI89 assessed as inhibition of biofilm formation at 200 uM after 24 hrs by crystal violet staining method. The class given is functional, organism-based. In outline:
(§1)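 UTI89 grown overnight in LB at 37 °C, then diluted 1:1000 in LB under type-1 pili inducing conditions. Compounds were added at a constant DMSO level, and the plates were incubated 24 h in humid boxes at 26 °C. Wells were washed with water, air dried and stained with 1% crystal violet, and absorbance was read at 600 nm. Growth was monitored in separate plates. Triplicates were compared with DMSO-treated controls.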

The test system of test [2] is Escherichia coli. In words: Inhibition of type 1 pili formation in uropathogenic Escherichia coli isolate UTI89 assessed as inhibition of biofilm formation after 24 hrs by crystal violet staining method. The class given is functional, organism-based. The settings on record: isolate UTI89, 24 h. In outline:
as §1

Among the data in ChEMBL document CHEMBL2040841, “Design, synthesis and evaluation of triazole functionalized ring-fused 2-pyridones as antibacterial agents” (Eur J Med Chem, 2012) are inhibition and EC50 values, retold here.

Molecules are shown by their SMILES. Active and inactive are the calls of the source. No cut-off for these calls is given here. Some results are limits rather than exact numbers.

Usually EC50 stands for the concentration at which the effect is half-maximal. `O=C(O)[C@@H]1CSc2c(-c3cn([C@@H]4OC[C@@H](O)[C@H](O)[C@H]4O)nn3)c(Cc3cccc4ccccc34)c(Br)c(=O)n21`: the inhibition entry with Escherichia coli [1] was “inactive”. In addition, the EC50 with Escherichia coli [2] was > 200 µM. Turning to `CCn1cc(-c2c(Cc3cccc4ccccc34)c(Br)c(=O)n3c2SC[C@H]3C(=O)O)nn1`, the inhibition entry in the test on Escherichia coli [1] was “inactive”. Moreover, the EC50 in the test with Escherichia coli [2] was > 200 µM. For `O=C(O)[C@@H]1CSc2c(-c3cn(CC4CC4)nn3)c(Cc3cccc4ccccc34)cc(=O)n21`, in the test with Escherichia coli [1], the inhibition result was “inactive”. Further, the EC50 with Escherichia coli [2] is > 200 µM. For the compound `O=C(O)[C@@H]1CSc2c(-c3cn(Cc4ccccc4)nn3)c(Cc3cccc4ccccc34)cc(=O)n21`, in the test with Escherichia coli [2], the EC50 turned out to be 100 µM. In the case of `O=C(O)[C@@H]1CSc2c(-c3cn([C@@H]4OC[C@@H](O)[C@H](O)[C@H]4O)nn3)c(Cc3cccc4ccccc34)cc(=O)n21`, the inhibition entry in the test with Escherichia coli [1] is “inactive”. In addition, the EC50 in the test with Escherichia coli [2] was > 200 µM.

With `Cn1cc(-c2c(Cc3cccc4ccccc34)c(Br)c(=O)n3c2SC[C@H]3C(=O)O)nn1`, in the test with Escherichia coli [1], the inhibition result was “inactive”. Besides, the EC50 with Escherichia coli [2] is > 200 µM. The corresponding values for `O=C(O)[C@@H]1CSc2c(-c3cn(CC4CC4)nn3)c(Cc3cccc4ccccc34)c(Br)c(=O)n21` are “inactive” and > 200 µM. With `O=C(O)[C@@H]1CSc2c(-c3c[nH]nn3)c(Cc3cccc4ccccc34)c(Br)c(=O)n21`, in the test with Escherichia coli [1], the inhibition result is “inactive”. Besides, the EC50 in the test with Escherichia coli [2] was > 200 µM. As to `O=C(O)[C@@H]1CSc2c(-c3cn(Cc4ccc([N+](=O)[O-])cc4)nn3)c(Cc3cccc4ccccc34)c(Br)c(=O)n21`, in the test on Escherichia coli [2], the EC50 amounted to 35 µM. For `O=C(O)c1c(-c2c[nH]nn2)sc2c(C3CC3)c(Cc3cccc4ccccc34)cc(=O)n12`, the EC50 with Escherichia coli [2] turned out to be 75 µM. On the same count and under the same terms, under `O=C(O)c1c(-c2cn(Cc3ccccc3)nn2)sc2c(-c3cccc(C(F)(F)F)c3)c(Cc3cccc4ccccc34)cc(=O)n12` stands 50 µM. For `O=C(O)[C@@H]1CSc2c(-c3cn([C@H](CO)Cc4ccccc4)nn3)c(Cc3cccc4ccccc34)cc(=O)n21`, the inhibition result in the test on Escherichia coli [1] is “inactive”. For the same compound, in the test on Escherichia coli [2], the EC50 was > 200 µM. For `O=C(O)[C@@H]1CSc2c(-c3cn([C@H](CO)Cc4ccccc4)nn3)c(Cc3cccc4ccccc34)c(Br)c(=O)n21`, in the test with Escherichia coli [2], the EC50 came to 150 µM. Regarding `O=C(O)[C@@H]1CSc2c(-c3c[nH]nn3)c(Cc3cccc4ccccc34)cc(=O)n21`, in the test on Escherichia coli [1], the inhibition entry is “inactive”. For the same compound, the EC50 with Escherichia coli [2] is > 200 µM. As for `Cn1cc(-c2sc3c(C4CC4)c(Cc4cccc5ccccc45)cc(=O)n3c2C(=O)O)nn1`, in the test with Escherichia coli [1], the inhibition entry was “inactive”. Moreover, the EC50 with Escherichia coli [2] is 150 µM. Turning to `CCn1cc(-c2c(Cc3cccc4ccccc34)cc(=O)n3c2SC[C@H]3C(=O)O)nn1`, the inhibition entry with Escherichia coli [1] was “inactive”. The EC50 in the test on Escherichia coli [2] is > 200 µM. For the compound `Cc1ccc(Cn2cc(-c3c(Cc4cccc5ccccc45)cc(=O)n4c3SC[C@H]4C(=O)O)nn2)cc1`, the EC50 in the test with Escherichia coli [2] is 75 µM. `O=C(O)c1c(-c2cn(Cc3ccccc3)nn2)sc2c(C3CC3)c(Cc3cccc4ccccc34)cc(=O)n12`: in the test on Escherichia coli [1], the inhibition result was “inactive”. The 50% effective concentration (EC50) in the test on Escherichia coli [2] was > 200 µM. `Nc1ccc(Cn2cc(-c3c(Cc4cccc5ccccc45)cc(=O)n4c3SC[C@H]4C(=O)O)nn2)cc1`: the inhibition result in the test on Escherichia coli [1] is “inactive”. Further, the EC50 in the test with Escherichia coli [2] is > 200 µM.

On to `O=C(O)c1c(-c2c[nH]nn2)sc2c(-c3cccc(C(F)(F)F)c3)c(Cc3cccc4ccccc34)cc(=O)n12`, for which the inhibition entry in the test with Escherichia coli [1] was “inactive”. Moreover, the EC50 in the test with Escherichia coli [2] was > 200 µM. With `O=C(O)[C@@H]1CSc2c(-c3cn(Cc4ccccc4)nn3)c(Cc3cccc4ccccc34)c(Br)c(=O)n21`, the EC50 in the test on Escherichia coli [2] amounted to 100 µM.

On to `Cc1ccc(Cn2cc(-c3c(Cc4cccc5ccccc45)c(Br)c(=O)n4c3SC[C@H]4C(=O)O)nn2)cc1`, for which the inhibition entry in the test on Escherichia coli [1] was “inactive”. Besides, the EC50 in the test with Escherichia coli [2] was determined as 200 µM.

With `Cn1cc(-c2sc3c(-c4cccc(C(F)(F)F)c4)c(Cc4cccc5ccccc45)cc(=O)n3c2C(=O)O)nn1`, the EC50 with Escherichia coli [2] is 9 µM. Take `Cn1cc(-c2c(Cc3cccc4ccccc34)cc(=O)n3c2SC[C@H]3C(=O)O)nn1`: the inhibition entry in the test with Escherichia coli [1] was “inactive”. Besides, in the test on Escherichia coli [2], the EC50 is > 200 µM.
